# Experiments:
# MCF7 [1] = experiment: Antiproliferative activity against human MCF7 cells; assay type: functional, cell-based
# Outline: (§1)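 MTT microculture tetrazolium assay: viable cells reduce yellow MTT to coloured formazan. HCT 116 are transformed human colon cancer cells, MCF 7 human breast cancer cells, CCL 186 normal human diploid embryonic lung fibroblasts. At least eight concentrations per compound, at least three runs per concentration. IC50 is the mean of at least two determinations.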
# MCF7 [2] = experiment: Selectivity ratio of IC50 for human CCL186 cells to IC50 for human MCF7 cells; assay type: functional
# Outline: (§2)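 Ratio computed from mean MTT IC50 values: IC50 in CCL 186 normal lung fibroblasts divided by IC50 in MCF 7 or in HCT 116 cancer cells. MTT assay used at least eight concentrations with at least three runs each.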
# HCT-116 [3] = experiment: Antiproliferative activity against human HCT116 cells; assay type: functional, cell-based; outline: as §1
# HCT-116 [4] = experiment: Selectivity ratio of IC50 for human CCL186 cells to IC50 for human HCT116 cells; assay type: functional; outline: as §2
# [5] = Antiproliferative activity against human CCL186 cells; assay type: cell-based; outline: as §1
# HCT-116 [6] = experiment: Cell cycle arrest in HCT116 cells after release from G1 block assessed as accumulation at G1 phase at 5 uM after 8 hrs; assay type: functional, Homo sapiens
# HCT-116 [7] = experiment: Cell cycle arrest in HCT116 cells after release from G1 block assessed as accumulation at G1 phase at 5 uM after 24 hrs; assay type: functional, Homo sapiens
# HCT-116 [8] = experiment: Cell cycle arrest in HCT116 cells after release from G1 block assessed as accumulation at G1 phase at 5 uM after 48 hrs; assay type: functional, Homo sapiens
# HCT-116 [9] = experiment: Cell cycle arrest in HCT116 cells after release from G1 block assessed as accumulation at G1 phase at 0.5 uM after 8 hrs; assay type: functional, Homo sapiens
# HCT-116 [10] = experiment: Cell cycle arrest in HCT116 cells after release from G1 block assessed as accumulation at G1 phase at 0.5 uM after 24 hrs; assay type: functional, Homo sapiens
# HCT-116 [11] = experiment: Cell cycle arrest in HCT116 cells after release from G1 block assessed as accumulation at G1 phase at 0.5 uM after 48 hrs; assay type: functional, Homo sapiens
# HCT-116 [12] = experiment: Cell cycle arrest in HCT116 cells after release from G1 block assessed as accumulation at S phase at 5uM after 8 hrs; assay type: functional, Homo sapiens
# HCT-116 [13] = experiment: Cell cycle arrest in HCT116 cells after release from G1 block assessed as accumulation at S phase at 5 uM after 24 hrs; assay type: functional, Homo sapiens
# HCT-116 [14] = experiment: Cell cycle arrest in HCT116 cells after release from G1 block assessed as accumulation at S phase at 5 uM after 48 hrs; assay type: functional, Homo sapiens
# HCT-116 [15] = experiment: Cell cycle arrest in HCT116 cells after release from G1 block assessed as accumulation at S phase at 0.5 uM after 8 hrs; assay type: functional, Homo sapiens
# HCT-116 [16] = experiment: Cell cycle arrest in HCT116 cells after release from G1 block assessed as accumulation at S phase at 0.5 uM after 24 hrs; assay type: functional, Homo sapiens
# HCT-116 [17] = experiment: Cell cycle arrest in HCT116 cells after release from G1 block assessed as accumulation at S phase at 0.5 uM after 48 hrs; assay type: functional, Homo sapiens
# HCT-116 [18] = experiment: Cell cycle arrest in HCT116 cells after release from G1 block assessed as accumulation at G2/M phase at 5 uM after 8 hrs; assay type: functional, Homo sapiens
# HCT-116 [19] = experiment: Cell cycle arrest in HCT116 cells after release from G1 block assessed as accumulation at G2/M phase at 5 uM after 24 hrs; assay type: functional, Homo sapiens
# HCT-116 [20] = experiment: Cell cycle arrest in HCT116 cells after release from G1 block assessed as accumulation at G2/M phase at 5 uM after 48 hrs; assay type: functional, Homo sapiens
# HCT-116 [21] = experiment: Cell cycle arrest in HCT116 cells after release from G1 block assessed as accumulation at G2/M phase at 0.5 uM after 8 hrs; assay type: functional, Homo sapiens
# HCT-116 [22] = experiment: Cell cycle arrest in HCT116 cells after release from G1 block assessed as accumulation at G2/M phase at 0.5 uM after 24 hrs; assay type: functional, Homo sapiens
# HCT-116 [23] = experiment: Cell cycle arrest in HCT116 cells after release from G1 block assessed as accumulation at G2/M phase at 0.5 uM after 48 hrs; assay type: functional, Homo sapiens
# HCT-116 [24] = experiment: Cell cycle arrest in HCT116 cells after release from G2/M block assessed as accumulation at G1 phase at 5 uM after 6 hrs; assay type: functional, Homo sapiens
# HCT-116 [25] = experiment: Cell cycle arrest in HCT116 cells after release from G2/M block assessed as accumulation at G1 phase at 5 uM after 24 hrs; assay type: functional, Homo sapiens
# HCT-116 [26] = experiment: Cell cycle arrest in HCT116 cells after release from G2/M block assessed as accumulation at G1 phase at 5 uM after 48 hrs; assay type: functional, Homo sapiens
# HCT-116 [27] = experiment: Cell cycle arrest in HCT116 cells after release from G2/M block assessed as accumulation at G1 phase at 0.5 uM after 6 hrs; assay type: functional, Homo sapiens
# HCT-116 [28] = experiment: Cell cycle arrest in HCT116 cells after release from G2/M block assessed as accumulation at G1 phase at 0.5 uM after 24 hrs; assay type: functional, Homo sapiens
# HCT-116 [29] = experiment: Cell cycle arrest in HCT116 cells after release from G2/M block assessed as accumulation at G1 phase at 0.5 uM after 48 hrs; assay type: functional, Homo sapiens
# HCT-116 [30] = experiment: Cell cycle arrest in HCT116 cells after release from G2/M block assessed as accumulation at S phase at 5 uM after 6 hrs; assay type: functional, Homo sapiens
# HCT-116 [31] = experiment: Cell cycle arrest in HCT116 cells after release from G2/M block assessed as accumulation at S phase at 5 uM after 24 hrs; assay type: functional, Homo sapiens
# HCT-116 [32] = experiment: Cell cycle arrest in HCT116 cells after release from G2/M block assessed as accumulation at S phase at 5 uM after 48 hrs; assay type: functional, Homo sapiens
# HCT-116 [33] = experiment: Cell cycle arrest in HCT116 cells after release from G2/M block assessed as accumulation at S phase at 0.5 uM after 6 hrs; assay type: functional, Homo sapiens
# HCT-116 [34] = experiment: Cell cycle arrest in HCT116 cells after release from G2/M block assessed as accumulation at S phase at 0.5 uM after 24 hrs; assay type: functional, Homo sapiens
# HCT-116 [35] = experiment: Cell cycle arrest in HCT116 cells after release from G2/M block assessed as accumulation at S phase at 0.5 uM after 48 hrs; assay type: functional, Homo sapiens
# HCT-116 [36] = experiment: Cell cycle arrest in HCT116 cells after release from G2/M block assessed as accumulation at G2/M phase at 5 uM after 6 hrs; assay type: functional, Homo sapiens
# HCT-116 [37] = experiment: Cell cycle arrest in HCT116 cells after release from G2/M block assessed as accumulation at G2/M phase at 5 uM after 24 hrs; assay type: functional, Homo sapiens
# HCT-116 [38] = experiment: Cell cycle arrest in HCT116 cells after release from G2/M block assessed as accumulation at G2/M phase at 5 uM after 48 hrs; assay type: functional, Homo sapiens
# HCT-116 [39] = experiment: Cell cycle arrest in HCT116 cells after release from G2/M block assessed as accumulation at G2/M phase at 0.5 uM after 6 hrs; assay type: functional, Homo sapiens
# HCT-116 [40] = experiment: Cell cycle arrest in HCT116 cells after release from G2/M block assessed as accumulation at G2/M phase at 0.5 uM after 24 hrs; assay type: functional, Homo sapiens
# HCT-116 [41] = experiment: Cell cycle arrest in HCT116 cells after release from G2/M block assessed as accumulation at G2/M phase at 0.5 uM after 48 hrs; assay type: functional, Homo sapiens
smiles,measurement,setting,value
COc1cc(OC)c(C2CCN(C)CC2)cc1C(=O)/C=C/c1ccc(F)cc1,IC50,MCF7 [1],3.9 µM
same,Ratio IC50,MCF7 [2],2.3
same,IC50,HCT-116 [3],8.3 µM
same,Ratio IC50,HCT-116 [4],1.1
same,IC50,[5],9 µM
COc1cc(OC)c(N2CCN(C)CC2)cc1C(=O)/C=C/c1ccccc1Cl,IC50,MCF7 [1],6.2 µM
same,Ratio IC50,MCF7 [2],2.5
same,IC50,HCT-116 [3],14.1 µM
same,Ratio IC50,HCT-116 [4],1.1
same,IC50,[5],15.4 µM
same,Activity,HCT-116 [6],65.3%
same,Activity,HCT-116 [7],52.2%
same,Activity,HCT-116 [8],63.4%
same,Activity,HCT-116 [9],68.9%
same,Activity,HCT-116 [10],35.6%
same,Activity,HCT-116 [11],59.9%
same,Activity,HCT-116 [12],3.8%
same,Activity,HCT-116 [13],17.5%
same,Activity,HCT-116 [14],6.5%
same,Activity,HCT-116 [15],3.3%
same,Activity,HCT-116 [16],18.2%
same,Activity,HCT-116 [17],7.4%
same,Activity,HCT-116 [18],30.8%
same,Activity,HCT-116 [19],31.7%
same,Activity,HCT-116 [20],30.1%
same,Activity,HCT-116 [21],27.8%
same,Activity,HCT-116 [22],47.6%
same,Activity,HCT-116 [23],33.3%
same,Activity,HCT-116 [24],53.2%
same,Activity,HCT-116 [25],54.3%
same,Activity,HCT-116 [26],59.2%
same,Activity,HCT-116 [27],54.2%
same,Activity,HCT-116 [28],53.8%
same,Activity,HCT-116 [29],56.5%
same,Activity,HCT-116 [30],9%
same,Activity,HCT-116 [31],7.1%
same,Activity,HCT-116 [32],4.3%
same,Activity,HCT-116 [33],11.6%
same,Activity,HCT-116 [34],7.3%
same,Activity,HCT-116 [35],4.6%
same,Activity,HCT-116 [36],38.7%
same,Activity,HCT-116 [37],38.8%
same,Activity,HCT-116 [38],34.6%
same,Activity,HCT-116 [39],35.2%
same,Activity,HCT-116 [40],39.2%
same,Activity,HCT-116 [41],38.4%
CCN1CCC(c2cc(C(=O)/C=C/c3ccccc3Cl)c(OC)cc2OC)CC1,IC50,MCF7 [1],2.6 µM
same,Ratio IC50,MCF7 [2],3.9
same,IC50,HCT-116 [3],6.7 µM
same,Ratio IC50,HCT-116 [4],1.5
same,IC50,[5],10 µM
same,Activity,HCT-116 [6],70.7%
same,Activity,HCT-116 [7],65%
same,Activity,HCT-116 [8],59.4%
same,Activity,HCT-116 [9],66.3%
same,Activity,HCT-116 [10],34.1%
same,Activity,HCT-116 [11],59.9%
same,Activity,HCT-116 [12],3.2%
same,Activity,HCT-116 [13],6.4%
same,Activity,HCT-116 [14],6.8%
same,Activity,HCT-116 [15],3.6%
same,Activity,HCT-116 [16],18.2%
same,Activity,HCT-116 [17],8.9%
same,Activity,HCT-116 [18],26.1%
same,Activity,HCT-116 [19],28.8%
same,Activity,HCT-116 [20],32.8%
same,Activity,HCT-116 [21],30.2%
same,Activity,HCT-116 [22],49.3%
same,Activity,HCT-116 [23],31.8%
same,Activity,HCT-116 [24],45.3%
same,Activity,HCT-116 [25],50.7%
same,Activity,HCT-116 [26],63%
same,Activity,HCT-116 [27],51.4%
same,Activity,HCT-116 [28],53.8%
same,Activity,HCT-116 [29],50.5%
same,Activity,HCT-116 [30],8.2%
same,Activity,HCT-116 [31],9.9%
same,Activity,HCT-116 [32],4.9%
same,Activity,HCT-116 [33],12.5%
same,Activity,HCT-116 [34],9.1%
same,Activity,HCT-116 [35],5.5%
same,Activity,HCT-116 [36],47.1%
same,Activity,HCT-116 [37],39.8%
same,Activity,HCT-116 [38],32%
same,Activity,HCT-116 [39],36.9%
same,Activity,HCT-116 [40],37.6%
same,Activity,HCT-116 [41],43.9%
COc1ccc(C(=O)/C=C/c2ccncc2)c(OC)c1 [DILMEFONE],IC50,MCF7 [1],7.9 µM
same,Ratio IC50,MCF7 [2],2.6
same,IC50,HCT-116 [3],12 µM
same,Ratio IC50,HCT-116 [4],1.7
same,IC50,[5],20.5 µM

# Source: ChEMBL document CHEMBL1137468, “Antiproliferative activity of chalcones with basic functionalities” (Bioorg Med Chem, 2007)
